Legend:
[1] = molecular target: butyrylcholinesterase purified from human blood serum (Homo sapiens, UniProt P06276); assay: In vitro hydrolysis by serum cholinesterase; type: in vitro ADME; settings: even after 24 h incubations
chymotrypsin = chymotrypsin (Bos taurus, UniProt P00766); assay: In vitro hydrolysis by chymotrypsin; type: in vitro ADME; settings: 50 µM compound, 37 °C
Outline: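 Hydrolysis was followed by diode-array UV absorbance at the product peak wavelength, starting on compound addition. Runs were in triplicate. Enzyme activity was confirmed separately with 90 µM 4-nitrophenyl acetate in 0.1 M HEPES, pH 6.5, 37 °C, read at 404 nm for 10 min.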

proteinase K = proteinase K (Parengyodontium album, UniProt P06873); assay: In vitro hydrolysis by proteinase K; type: in vitro ADME, Engyodontium album; settings: 50 µM compound, 37 °C
[2] = molecular target: heteromeric rod CNG channels consisting of CNGA1 and CNGB1 subunits (Bos taurus, UniProt Q00194+Q28181); type: cell-based; settings: 20 µM blocker, Vm = +50 mV
heteromeric rod CNG channels consisting of CNGA1 and CNGB1 subunits, sequence (Q00194 whole entry): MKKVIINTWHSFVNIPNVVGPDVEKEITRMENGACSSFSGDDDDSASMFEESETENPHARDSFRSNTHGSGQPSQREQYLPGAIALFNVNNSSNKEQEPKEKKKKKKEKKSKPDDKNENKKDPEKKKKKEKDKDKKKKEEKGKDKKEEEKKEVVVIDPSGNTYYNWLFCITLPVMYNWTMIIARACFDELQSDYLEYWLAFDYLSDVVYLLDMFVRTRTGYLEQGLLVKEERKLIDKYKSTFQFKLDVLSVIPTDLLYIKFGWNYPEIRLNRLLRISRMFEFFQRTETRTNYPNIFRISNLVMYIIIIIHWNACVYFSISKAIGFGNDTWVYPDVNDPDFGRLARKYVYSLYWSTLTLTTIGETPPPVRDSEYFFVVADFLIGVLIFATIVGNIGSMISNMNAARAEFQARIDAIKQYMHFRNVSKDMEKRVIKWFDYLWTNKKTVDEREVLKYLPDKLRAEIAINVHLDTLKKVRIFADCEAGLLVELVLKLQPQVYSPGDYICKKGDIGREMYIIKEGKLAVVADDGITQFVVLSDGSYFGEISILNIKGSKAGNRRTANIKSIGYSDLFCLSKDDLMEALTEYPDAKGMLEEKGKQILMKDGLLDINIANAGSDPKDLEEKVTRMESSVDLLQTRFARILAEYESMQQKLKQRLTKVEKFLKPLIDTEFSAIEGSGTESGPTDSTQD
heteromeric rod CNG channels consisting of CNGA1 and CNGB1 subunits, sequence (Q28181 whole entry): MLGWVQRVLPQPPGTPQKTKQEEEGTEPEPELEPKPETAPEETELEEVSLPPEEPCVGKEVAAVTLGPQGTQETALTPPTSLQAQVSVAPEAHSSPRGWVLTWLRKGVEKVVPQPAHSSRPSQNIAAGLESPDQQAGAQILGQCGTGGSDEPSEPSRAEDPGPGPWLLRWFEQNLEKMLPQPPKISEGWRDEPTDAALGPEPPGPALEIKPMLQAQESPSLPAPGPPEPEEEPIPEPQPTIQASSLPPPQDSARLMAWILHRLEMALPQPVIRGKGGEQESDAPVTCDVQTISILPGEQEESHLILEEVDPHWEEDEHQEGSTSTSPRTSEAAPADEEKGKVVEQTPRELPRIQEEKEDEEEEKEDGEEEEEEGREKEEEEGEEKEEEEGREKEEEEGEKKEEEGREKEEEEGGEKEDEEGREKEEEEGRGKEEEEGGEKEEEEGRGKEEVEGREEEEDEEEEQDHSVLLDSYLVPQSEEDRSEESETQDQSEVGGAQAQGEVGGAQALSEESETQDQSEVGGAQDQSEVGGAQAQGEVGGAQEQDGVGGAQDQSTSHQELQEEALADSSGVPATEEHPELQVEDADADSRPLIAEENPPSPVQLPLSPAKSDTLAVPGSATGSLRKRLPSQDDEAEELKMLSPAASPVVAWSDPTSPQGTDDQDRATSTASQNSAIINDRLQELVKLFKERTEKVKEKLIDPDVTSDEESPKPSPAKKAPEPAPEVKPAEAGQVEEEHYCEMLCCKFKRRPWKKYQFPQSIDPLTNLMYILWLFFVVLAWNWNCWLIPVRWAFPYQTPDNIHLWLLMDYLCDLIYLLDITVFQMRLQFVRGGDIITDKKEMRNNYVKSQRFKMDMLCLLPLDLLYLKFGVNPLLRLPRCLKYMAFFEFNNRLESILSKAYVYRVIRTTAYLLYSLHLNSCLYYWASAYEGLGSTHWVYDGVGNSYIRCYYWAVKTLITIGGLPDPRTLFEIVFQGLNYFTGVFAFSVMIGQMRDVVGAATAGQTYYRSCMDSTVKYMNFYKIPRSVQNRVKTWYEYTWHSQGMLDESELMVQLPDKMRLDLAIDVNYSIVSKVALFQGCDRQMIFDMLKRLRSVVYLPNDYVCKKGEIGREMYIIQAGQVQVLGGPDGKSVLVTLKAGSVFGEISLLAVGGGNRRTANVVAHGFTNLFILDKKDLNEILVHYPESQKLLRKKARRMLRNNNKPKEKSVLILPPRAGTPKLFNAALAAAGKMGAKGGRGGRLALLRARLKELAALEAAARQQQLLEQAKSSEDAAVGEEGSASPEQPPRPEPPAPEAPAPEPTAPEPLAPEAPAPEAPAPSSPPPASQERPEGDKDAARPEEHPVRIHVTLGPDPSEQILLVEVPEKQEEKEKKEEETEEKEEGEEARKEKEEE

proteinase K, sequence (P06873 106-384): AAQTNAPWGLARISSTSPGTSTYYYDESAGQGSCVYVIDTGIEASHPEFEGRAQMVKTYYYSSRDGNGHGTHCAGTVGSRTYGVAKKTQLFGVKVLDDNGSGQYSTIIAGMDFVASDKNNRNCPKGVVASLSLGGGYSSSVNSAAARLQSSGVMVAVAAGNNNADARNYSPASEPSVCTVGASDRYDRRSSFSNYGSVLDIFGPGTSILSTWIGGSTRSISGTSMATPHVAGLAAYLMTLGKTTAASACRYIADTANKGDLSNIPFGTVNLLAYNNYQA
butyrylcholinesterase purified from human blood serum, sequence (P06276 29-602): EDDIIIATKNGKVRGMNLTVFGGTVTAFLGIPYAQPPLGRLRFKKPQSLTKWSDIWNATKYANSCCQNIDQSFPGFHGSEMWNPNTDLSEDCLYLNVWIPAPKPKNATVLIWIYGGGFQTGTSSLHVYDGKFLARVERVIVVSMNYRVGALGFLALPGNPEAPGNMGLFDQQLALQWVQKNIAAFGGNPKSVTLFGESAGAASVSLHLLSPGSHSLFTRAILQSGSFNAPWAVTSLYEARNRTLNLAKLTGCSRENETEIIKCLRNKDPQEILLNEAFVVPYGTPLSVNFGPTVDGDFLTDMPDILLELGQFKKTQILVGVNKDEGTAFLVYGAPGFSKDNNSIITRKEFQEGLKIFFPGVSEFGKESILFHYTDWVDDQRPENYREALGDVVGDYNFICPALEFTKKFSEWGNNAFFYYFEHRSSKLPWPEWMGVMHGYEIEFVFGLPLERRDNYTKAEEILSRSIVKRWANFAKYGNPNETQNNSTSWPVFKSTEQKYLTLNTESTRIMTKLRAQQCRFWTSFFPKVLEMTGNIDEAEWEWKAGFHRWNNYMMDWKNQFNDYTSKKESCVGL

SMILES | hydrolysis product detection by butyrylcholinesterase [1] | hydrolysis by chymotrypsin (chymotrypsin) | hydrolysis by proteinase K (proteinase K) | block of 2 mM cGMP-induced currents [2] [%]
CCCCCCCCNc1ccc(C(=S)NCCN(C)C)cc1 [Compound 9, 4-(Octylamino)-N-(2-(dimethylamino)ethyl)benzothioamide] | much too stable for our system to detect any hydrolysis product | completely resistant | completely resistant | –
COc1ccc([C@H]2Sc3ccccc3N(CCN(C)C)C(=O)[C@H]2OC(C)=O)cc1 (relative stereo) [l-cis-diltiazem] | – | – | – | 74.2 ± 5.8
CCCCNc1ccc(C(=S)NCCN(C)C)cc1 [Compound 8, 4-(Butylamino)-N-(2-(dimethylamino)ethyl)benzothioamide] | much too stable for our system to detect any hydrolysis product | completely resistant | completely resistant | –
CCCCCCCCNc1ccc(C(=O)NCCN(C)C)cc1 [Compound 7, 4-(Octylamino)-N-(2-(dimethylamino)ethyl)benzamide] | – | resistant | resistant | –
CCCCNc1ccc(C(=O)NCCN(C)C)cc1 [Compound 6, 4-(Butylamino)-N-(2-(dimethylamino)ethyl)benzamide] | – | resistant | resistant | –

Source: publication PMC3132207 (Journal of medicinal chemistry, 2011)
